# ChEMBL document CHEMBL3244400, “Synthesis of 3,4-dihydro-4-oxothieno[2,3-d]pyrimidine-2-carboxylates, a new series of orally active antiallergy agents” (J Med Chem, 1979)
# The source made the active and inactive calls. The rule behind the calls is not given here.
# Key:
# Rattus norvegicus [1] = experiment: Antiallergic activity against egg albumin-induced anaphylaxis in po dosed sensitized rat compound administered 15 mins prior to antigen challenge as single dose by passive cutaneous anaphylaxis test; assay type: functional
# How it was run: (§1)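 Male Sprague–Dawley or Wistar rats (100–150 g) were passively sensitized by two intradermal dilutions of rat anti-egg-albumin serum, which was mainly IgE and raised with EA im (10 mg/kg) plus killed pertussis vaccine iv. After 48 h, drug or vehicle was given. Rats were then challenged iv with EA plus Evans Blue (25 mg/kg each). Spot diameter was read 20–30 min later; ≥5 rats/compound. % inhibition was calculated versus control mean diameter.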
# Rattus norvegicus [2] = experiment: Antiallergic activity against egg albumin-induced anaphylaxis in iv dosed sensitized rat compound administered 15 mins prior to antigen challenge as single dose by passive cutaneous anaphylaxis test; assay type: functional; how it was run: as §1
# Rattus norvegicus [3] = experiment: Antiallergic activity against egg albumin-induced anaphylaxis in sensitized rat at 30 mg/kg, po administered 15 mins prior to antigen challenge as single dose measured up to 4 hrs by passive cutaneous anaphylaxis test; assay type: functional, organism-based; design: dose 30 mg/kg; how it was run: as §1
# Rattus norvegicus [4] = experiment: Antiallergic activity against egg albumin-induced anaphylaxis in sensitized rat at 5 mg/kg, po administered 15 mins prior to antigen challenge as single dose measured up to 4 hrs by passive cutaneous anaphylaxis test; assay type: functional, organism-based; design: dose 5 mg/kg; how it was run: as §1
# Rattus norvegicus [5] = experiment: Antiallergic activity against egg albumin-induced anaphylaxis in sensitized rat at 25 mg/kg, po administered 15 mins prior to antigen challenge as single dose measured up to 4 hrs by passive cutaneous anaphylaxis test; assay type: functional, organism-based; design: dose 25 mg/kg; how it was run: as §1
# Rattus norvegicus [6] = experiment: Antiallergic activity against egg albumin-induced anaphylaxis in sensitized rat at 10 mg/kg, po administered 15 mins prior to antigen challenge as single dose measured up to 4 hrs by passive cutaneous anaphylaxis test; assay type: functional, organism-based; design: dose 10 mg/kg; how it was run: as §1
# Rattus norvegicus [7] = experiment: Antiallergic activity against egg albumin-induced anaphylaxis in sensitized rat at 50 mg/kg, po administered 15 mins prior to antigen challenge as single dose measured up to 4 hrs by passive cutaneous anaphylaxis test; assay type: functional, organism-based; design: dose 50 mg/kg; how it was run: as §1
# Rattus norvegicus [8] = experiment: Inhibition of egg albumin-induced allergic bronchospasm in sensitized, spontaneously breathing and anesthesized Harlan-Wistar rat assessed as drop in pulmonary arterial blood pressure at 0.39 mg/kg administered intraduodenally 15 min prior to antigen challenge (reference value: 32.2 +/- 4.7 %); assay type: functional; settings: route intraduodenal
# How it was run: (§2)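 Male Harlan-Wistar rats (225–275 g) were sensitized with EA im (1 mg/rat) plus pertussis vaccine ip. After 13–15 days they were urethane-anesthetized (1.5 g/kg ip). Drug was given intraduodenally in methocel or iv in saline, then EA 2 mg/rat iv. Pulmonary ventilation pressure and mean arterial pressure were recorded. Individual responses were compared with a separate vehicle-control group mean; 4–15 rats/group.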
# Rattus norvegicus [9] = experiment: Inhibition of egg albumin-induced allergic bronchospasm in sensitized, spontaneously breathing and anesthesized Harlan-Wistar rat assessed as inhibition of control allergic bronchospasm response compound administered intraduodenally 15 min prior to antigen challenge; assay type: functional; how it was run: as §2
# Rattus norvegicus [10] = experiment: Inhibition of egg albumin-induced allergic bronchospasm in sensitized, spontaneously breathing and anesthesized Harlan-Wistar rat assessed as inhibition of control allergic hypotension response compound administered intraduodenally 15 min prior to antigen challenge; assay type: functional; settings: in the assay text read “bronchospasm response” for “hypotension response”; how it was run: as §2
# Rattus norvegicus [11] = experiment: Inhibition of egg albumin-induced allergic bronchospasm in sensitized, spontaneously breathing and anesthesized Harlan-Wistar rat assessed as inhibition of control allergic hypotension response at 0.78 mg/kg administered intraduodenally 15 min prior to antigen challenge; assay type: functional; settings: route intraduodenal; how it was run: as §2
# Rattus norvegicus [12] = experiment: Inhibition of egg albumin-induced allergic bronchospasm in sensitized, spontaneously breathing and anesthesized Harlan-Wistar rat assessed as inhibition of control allergic bronchospasm response at 0.39 mg/kg administered intraduodenally 15 min prior to antigen challenge; assay type: functional; settings: route intraduodenal; how it was run: as §2
# Rattus norvegicus [13] = experiment: Inhibition of egg albumin-induced allergic bronchospasm in sensitized, spontaneously breathing and anesthesized Harlan-Wistar rat assessed as inhibition of control allergic hypotension response at 3.125 mg/kg administered intraduodenally 15 min prior to antigen challenge; assay type: functional; settings: route intraduodenal; how it was run: as §2
# Mast cell [14] = experiment: Inhibition of histamine release in Sprague-Dawley rat peritoneal mast cells at 5 uM after 10 mins by fluorimetry relative to control; assay type: functional
# How it was run: (§3)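 Peritoneal lavage cells from male Sprague–Dawley rats (200–300 g) were sensitized for 2 h at 37 °C in rat anti-EA serum with heparin. Cells were resuspended in buffered HBSS and challenged with EA. Drug was added together with antigen. After 10 min incubation, histamine was measured fluorimetrically. % inhibition was calculated versus release without drug.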
# Rattus norvegicus [15] = experiment: Inhibition of egg albumin-induced allergic bronchospasm in sensitized, spontaneously breathing and anesthesized Harlan-Wistar rat assessed as drop in pulmonary arterial blood pressure at 3.125 mg/kg administered intraduodenally 15 min prior to antigen challenge (reference value: 32.2 +/- 4.7 %); assay type: functional; settings: route intraduodenal; how it was run: as §2
# Mast cell [16] = experiment: Inhibition of histamine release in Sprague-Dawley rat peritoneal mast cells at 20 uM after 10 mins by fluorimetry relative to control; assay type: functional; how it was run: as §3
# Rattus norvegicus [17] = experiment: Inhibition of egg albumin-induced allergic bronchospasm in sensitized, spontaneously breathing and anesthesized Harlan-Wistar rat assessed as drop in mean arterial blood pressure at 3.125 mg/kg administered intraduodenally 15 min prior to antigen challenge (reference value: 46.3 +/- 3.5 %); assay type: functional; settings: route intraduodenal; how it was run: as §2
# Rattus norvegicus [18] = experiment: Inhibition of egg albumin-induced allergic bronchospasm in sensitized, spontaneously breathing and anesthesized Harlan-Wistar rat assessed as inhibition of control allergic bronchospasm response at 0.78 mg/kg administered intraduodenally 15 min prior to antigen challenge; assay type: functional; settings: route intraduodenal; how it was run: as §2
# Rattus norvegicus [19] = experiment: Inhibition of egg albumin-induced allergic bronchospasm in sensitized, spontaneously breathing and anesthesized Harlan-Wistar rat assessed as drop in mean arterial blood pressure at 0.78 mg/kg administered intraduodenally 15 min prior to antigen challenge (reference value: 46.3 +/- 3.5 %); assay type: functional; settings: route intraduodenal; how it was run: as §2
# Rattus norvegicus [20] = experiment: Inhibition of egg albumin-induced allergic bronchospasm in sensitized, spontaneously breathing and anesthesized Harlan-Wistar rat assessed as inhibition of control allergic bronchospasm response at 3.125 mg/kg administered intraduodenally 15 min prior to antigen challenge; assay type: functional; settings: route intraduodenal; how it was run: as §2
# Rattus norvegicus [21] = experiment: Inhibition of egg albumin-induced allergic bronchospasm in sensitized, spontaneously breathing and anesthesized Harlan-Wistar rat assessed as drop in pulmonary arterial blood pressure at 0.78 mg/kg administered intraduodenally 15 min prior to antigen challenge (reference value: 32.2 +/- 4.7 %); assay type: functional; settings: route intraduodenal; how it was run: as §2
# Rattus norvegicus [22] = experiment: Inhibition of egg albumin-induced allergic bronchospasm in sensitized, spontaneously breathing and anesthesized Harlan-Wistar rat assessed as inhibition of control allergic hypotension response at 0.39 mg/kg administered intraduodenally 15 min prior to antigen challenge; assay type: functional; settings: route intraduodenal; how it was run: as §2
# Plasma = experiment: Drug metabolism in Sprague-Dawley rat plasma assessed as sodium 2-carboxy-6-ethyl-4a,7a-dihydrothieno[2,3-d]pyrimidin-4-olate formation at 50 mg/kg, po; assay type: ADME, organism-based; design: dose 50 mg/kg, route oral; settings: in vivo
# How it was run: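 Mature Sprague–Dawley rats (150–200 g) were fasted overnight and given a single 50 mg/kg oral dose. Blood was taken at 0.5–6 h, two rats per time point. Plasma (1 mL) was acidified to pH 1–2 and extracted twice with CHCl₃. The dried residue was taken up in methanol and quantified by reverse-phase C-18 HPLC.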
# Rattus norvegicus [23] = experiment: Inhibition of egg albumin-induced allergic bronchospasm in sensitized, spontaneously breathing and anesthesized Harlan-Wistar rat assessed as drop in mean arterial blood pressure at 0.39 mg/kg administered intraduodenally 15 min prior to antigen challenge (reference value: 46.3 +/- 3.5 %); assay type: functional; settings: route intraduodenal; how it was run: as §2
# Mast cell [24] = experiment: Inhibition of histamine release in Sprague-Dawley rat peritoneal mast cells at 1.25 uM after 10 mins by fluorimetry relative to control; assay type: functional; how it was run: as §3
smiles,measurement,setting,value
Cc1c(CC(C)C)sc2nc(C(=O)[O-])nc([O-])c12.O.[K+].[K+],ED50,Rattus norvegicus [1],2.7 mg/kg
same,ED50,Rattus norvegicus [2],0.14 mg/kg
Cc1c(CC(C)C)sc2nc(C(=O)O)[nH]c(=O)c12,Activity,Rattus norvegicus [3],Active
CCOC(=O)c1nc2sc(C(C)=O)c(C)c2c(=O)[nH]1,ED50,Rattus norvegicus [1],25 mg/kg
CC(C)c1cc2c([O-])nc(C(=O)[O-])nc2s1.O.[Na+].[Na+],ED50,Rattus norvegicus [1],> 10 mg/kg
same,ED50,Rattus norvegicus [2],1 mg/kg
CCOC(=O)c1nc2sc(CC)c(C)c2c(=O)[nH]1,ED50,Rattus norvegicus [1],11.3 mg/kg
CCOC(=O)c1nc2sc(C(C)=O)c(C)c2c(=O)o1,Activity,Rattus norvegicus [4],inactive
CCc1sc2nc(C(=O)O)nc(O)c2c1N,Activity,Rattus norvegicus [5],inactive
CCOC(=O)c1nc2sccc2c(=O)[nH]1,ED50,Rattus norvegicus [1],> 25 mg/kg
CCCCCCc1cc2c(=O)oc(C(=O)OCC)nc2s1,Activity,Rattus norvegicus [6],inactive
CCCCCCc1sc2nc(C(=O)OCC)[nH]c(=O)c2c1C,ED50,Rattus norvegicus [1],50 mg/kg
CCOC(=O)c1nc2sc(CC(C)C)c(C)c2c(=O)[nH]1,ED50,Rattus norvegicus [1],8.1 mg/kg
CCCCCCc1cc2c(=O)[nH]c(C(=O)OCC)nc2s1,ED50,Rattus norvegicus [1],> 5 mg/kg
CCOC(=O)c1nc2sc(N)c(C)c2c(=O)[nH]1,ED50,Rattus norvegicus [1],< 50 mg/kg
CCOC(=O)c1nc2sc(C(C)C)cc2c(=O)o1,ED50,Rattus norvegicus [1],> 10 mg/kg
CC(=O)c1sc2nc(C(=O)O)nc(O)c2c1C,Activity,Rattus norvegicus [7],inactive
CCCCCCc1cc2c([O-])nc(C(=O)[O-])nc2s1.O.[Na+].[Na+],ED50,Rattus norvegicus [1],17.7 mg/kg
CCOC(=O)c1nc2sc(CC)c(C)c2c(=O)o1,Activity,Rattus norvegicus [4],inactive
CCc1sc2nc(C(=O)[O-])nc([O-])c2c1C.O.[Na+].[Na+],ED50,Rattus norvegicus [1],10 mg/kg
Cc1csc2nc(C(=O)[O-])nc([O-])c12.O.[Na+].[Na+],ED50,Rattus norvegicus [1],50 mg/kg
CCOC(=O)c1nc2sc(CC)cc2c(=O)[nH]1,inhibition in vivo at 0.39 mg/kg,Rattus norvegicus [8],48.8%
same,inhibition,Rattus norvegicus [9],Dose-dependent effect
same,ED50,Rattus norvegicus [9]; intraduodenal,1 mg/kg
same,inhibition,Rattus norvegicus [10],Dose-dependent effect
same,ED50,Rattus norvegicus [10]; intraduodenal,1 mg/kg
same,inhibition in vivo at 0.78 mg/kg,Rattus norvegicus [11],5.2%
same,inhibition in vivo at 0.39 mg/kg,Rattus norvegicus [12],4.3%
same,inhibition in vivo at 3.125 mg/kg,Rattus norvegicus [13],18.9%
same,inhibition at 5 µM,Mast cell [14],55%
same,inhibition in vivo at 3.125 mg/kg,Rattus norvegicus [15],17.1%
same,inhibition at 20 µM,Mast cell [16],82%
same,inhibition in vivo at 3.125 mg/kg,Rattus norvegicus [17],42.4%
same,inhibition in vivo at 0.78 mg/kg,Rattus norvegicus [18],27.8%
same,inhibition in vivo at 0.78 mg/kg,Rattus norvegicus [19],51.8%
same,ED50,Rattus norvegicus [1],2.4 mg/kg
same,inhibition in vivo at 3.125 mg/kg,Rattus norvegicus [20],53.6%
same,inhibition in vivo at 0.78 mg/kg,Rattus norvegicus [21],29.2%
same,inhibition in vivo at 0.39 mg/kg,Rattus norvegicus [22],2.7%
same,Drug metabolism,Plasma,metabolite_detected
same,Activity,Rattus norvegicus [3],Active
same,inhibition in vivo at 0.39 mg/kg,Rattus norvegicus [23],48.7%
same,inhibition at 1.25 µM,Mast cell [24],19%
CCOC(=O)c1nc2sc(CC(C)C)c(C)c2c(=O)o1,Activity,Rattus norvegicus [4],inactive
CCc1cc2c([O-])nc(C(=O)[O-])nc2s1.O.[Na+].[Na+],inhibition at 5 µM,Mast cell [14],51%
same,inhibition at 20 µM,Mast cell [16],73%
same,ED50,Rattus norvegicus [1],13 mg/kg
same,ED50,Rattus norvegicus [2],1.2 mg/kg
same,inhibition at 1.25 µM,Mast cell [24],22%
O.O=C([O-])c1nc([O-])c2c3c(sc2n1)CCCC3.[Na+].[Na+],ED50,Rattus norvegicus [1],50 mg/kg
CCOC(=O)c1nc2sc(C(C)C)cc2c(=O)[nH]1,ED50,Rattus norvegicus [1],17.9 mg/kg
CCOC(=O)c1nc2sc(CC)c(I)c2c(=O)[nH]1,ED50,Rattus norvegicus [1],8.1 mg/kg
CCOC(=O)c1nc2scc(C)c2c(=O)[nH]1,ED50,Rattus norvegicus [1],50 mg/kg
CCOC(=O)c1nc2sc(CC)cc2c(=O)o1,ED50,Rattus norvegicus [1],34.4 mg/kg
CCOC(=O)C(=O)Nc1sccc1C(N)=O,ED50,Rattus norvegicus [1],4.5 mg/kg
same,Activity,Rattus norvegicus [3],Active
same,ED50,Rattus norvegicus [2],0.2 mg/kg
CCOC(=O)c1nc2sc(CC)c(N)c2c(=O)[nH]1,ED50,Rattus norvegicus [1],10 mg/kg
CCCCCCc1sc2nc(C(=O)OCC)oc(=O)c2c1C,ED50,Rattus norvegicus [1],8.2 mg/kg
